Laboratory results reported in ChEMBL document CHEMBL1926549, “First chemical feature-based pharmacophore modeling of potent retinoidal retinoic acid metabolism blocking agents (RAMBAs): identification of novel RAMBA scaffolds” (Eur J Med Chem, 2012).

Columns and labels:
Cricetinae = experiment: Inhibition of CYP26 in hamster liver microsomes assessed as [11,12-[3H]ATRA metabolism at 100 nM treated 3 mins before [11,12,3H]ATRA addition measured after 30 mins by HPLC analysis; settings: Microsome
In short: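 Hamster liver microsomes (500 μg/mL stock) were used in 0.1 M phosphate buffer, pH 7.4, with NADPH (20 mM stock), MgCl2 and BSA. Inhibitor at 100 nM in DMSO was preincubated for 3 min at 37 °C. [11,12-3H]-ATRA was then added at 20 μM and incubated 30 min under oxygen at 37 °C. The reaction was stopped with formic acid, extracted with ethyl acetate/methanol/BHA, and radiolabelled polar metabolites were quantified by HPLC.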

[1] = Inhibition of CYP26 in hamster liver microsomes assessed as [11,12-[3H]ATRA metabolism treated 3 mins before [11,12,3H]ATRA addition measured after 30 mins by HPLC analysis; design: species or system Cricetinae, Microsome

Structure (SMILES) | inhibition (Cricetinae) [%] | IC50 [1] [nM]
CCOC(=O)c1cnn(-c2ccc(Cc3ccc(-n4ncc(C(=O)OCC)c4C)cc3)cc2)c1C | 49.8 | 
Cc1nc(N)nc(O)c1CCCNc1ccc(CCCCC2(CCl)OCCO2)cc1 | 29.4 | 
C/C(=N\CCCCCC/N=C(\C)c1cc(O)ccc1O)c1cc(O)ccc1O | 22.2 | 
C/C(=N\Cc1cccc(C/N=C(\C)c2ccccc2O)c1)c1ccccc1O | 38.6 | 
O=C(Nc1ccc(OCCCCCOc2ccccc2)cc1)C(F)(F)F | 34.8 | 
COc1ccc(/C(C)=N/OC(=O)c2cc(OC)c(OC)c(OC)c2)cc1CSc1ccccn1 | 28.5 | 
Nc1nc(Cl)cc(NCCCCCCCCCCNc2cc(Cl)nc(N)n2)n1 | 32.7 | 
CC1=C(/C=C/C(C)=C/C=C/C(C)=C/C(=O)O)C(C)(C)CCC1n1ccnc1 (racemic) |  | 2.33
COc1cc(/C=N/CCCC/N=C/c2cc(OC)c(OC)c(OC)c2)cc(OC)c1OC | 27.3 | 
CC1=C(/C=C/C(C)=C/C=C/C(C)=C/C(=O)O)C(C)(C)CCC1n1cncn1 (racemic) |  | 5.84
O=C(Oc1ccc(CC/C=C/CCc2ccc(OC(=O)c3ccccc3)cc2)cc1)c1ccccc1 | 30.4 | 
CCOc1cc(/C=N/N2CCN(/N=C/c3ccc(O)c(OCC)c3)CC2)ccc1O | 34.3 | 
CC1=C(/C=C/C(C)=C/C=C/C(C)=C/C(=O)n2ccnc2)C(C)(C)CCC1n1cncn1 (racemic) |  | 0.05
Nc1nc(Cl)cc(NCCCCCCCCNc2cc(Cl)nc(N)n2)n1 | 18.1 | 
Cc1cc(CC(C)C2CCC(C)C(c3ccc(O)c(C)c3)C2)ccc1O (stereo not given) | 33.8 | 
COC(=O)c1cc(OCC#CC#CCOc2ccc(O)c(C(=O)OC)c2)ccc1O | 17.9 | 

Other lines, results leading:

inhibition (Cricetinae) [%] | IC50 [1] [nM] | Structure (SMILES)
21.2 |  | CNC(=S)N/N=C(\C)CCCCCCCCCCCC/C(C)=N/NC(=S)NC
36.2 |  | CCCCCCC(CCCCCCCCCCC(=O)OC(C)(C)C)OC(C)=O (stereo not given)
31.4 |  | COC(=O)CCCCCc1ccc(Cc2ccc(CCCCCC(=O)OC)cc2)cc1
20.5 |  | CC(SCCCCCCCCCCSC(C)C(=O)O)C(=O)O (stereo not given)
 | 2 | COC(=O)/C=C(C)/C=C/C=C(C)/C=C/C1=C(C)C(n2cncn2)CCC1(C)C (racemic)
 | 0.009 | COC(=O)/C=C(C)/C=C/C=C(C)/C=C/C1=C(C)C(n2ccnc2)CCC1(C)C (racemic)
54.7 |  | CCOC(=O)/C=C(\C)NCCSSCCN/C(C)=C/C(=O)OCC
42.8 |  | Cc1nc(N)nc(O)c1CCCNc1ccc(CCCCC(=O)CCl)cc1
29.5 |  | CCOC(=O)CCCCCCCCCCCCCCCCC(=O)OCC
